{
  "source": "ChEMBL document CHEMBL4270537",
  "about": "“Design and biological evaluation of novel triaryl pyrazoline derivatives with dioxane moiety for selective BRAFV600E inhibition” (Eur J Med Chem, 2018)",
  "key": {"A-375 [1]": {"system": "A-375", "assay": "Induction of apoptosis in human A375 cells assessed as early apoptotic cells at 2 uM after 48 hrs by Annexin V-FITC/PI staining based flow cytometry (reference value: 5.42%)", "type": "functional", "in_short": "(§1)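 Apoptosis time course. A375 cells in 24-well plates (about 10⁵/well) at 2 µM for 0, 24, 48 and 72 h. Harvested by trypsin, washed in PBS, stained 15 min at room temperature in the dark with Annexin V-FITC/PI, analysed by flow cytometry.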"}, "A-375 [2]": {"system": "A-375", "assay": "Induction of apoptosis in human A375 cells assessed as early apoptotic cells at 2 uM after 24 hrs by Annexin V-FITC/PI staining based flow cytometry (reference value: 5.42%)", "type": "functional", "in_short": "as §1"}, "[3]": {"target": "Dual specificity mitogen-activated protein kinase kinase; MEK1/2 (Homo sapiens, UniProt P36507+Q02750)", "assay": "Inhibition of MEK1/2 (unknown origin)", "type": "protein assay"}, "A-375 [4]": {"system": "A-375", "assay": "Antitumor activity against human A375 cells xenografted in nude mouse assessed as decrease in tumor weight at 10 mg/kg, ip administered every second day for 14 days and measured on day 15 relative to control", "type": "functional", "in_short": "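A375 cells, 3 × 10⁶ in 0.1 mL cold PBS, injected subcutaneously into right flank of nude mice. Treatment began when tumors reached ~100 mm³; mice randomized, 5 per group. Compound suspended in olive oil, given intraperitoneally every second day for 14 days. Body weight recorded every two days; tumors excised and weighed on day 15.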"}, "A-375 [5]": {"system": "A-375", "assay": "Induction of apoptosis in human A375 cells assessed as late apoptotic cells at 2 uM after 72 hrs by Annexin V-FITC/PI staining based flow cytometry (reference value: 3.61%)", "type": "functional", "in_short": "as §1"}, "A-375 [6]": {"system": "A-375", "assay": "Cell cycle arrest in human A375 cells assessed as accumulation at G1 phase at 2 uM after 72 hrs by propidium iodide staining based flow cytometry (reference value: 73.6%)", "type": "functional"}, "A-375 [7]": {"system": "A-375", "assay": "Effect on total ERK1/2 protein level in human A375 cells after 30 mins by Western blot analysis", "type": "ADME, cell-based", "details": "a-375, 0.5 h", "in_short": "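Western blot. Cells rinsed in cold PBS, lysed 30 min on ice in RIPA with protease inhibitors (1:100), cleared at 12,000 g, 4 °C. Protein measured by BCA, resolved by SDS-PAGE, transferred to PVDF, blocked in skim milk. Primary antibodies 1:500 overnight at 4 °C; secondary 1:5000 for 1 h at room temperature.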"}, "A-375 [8]": {"system": "A-375", "assay": "Cell cycle arrest in human A375 cells assessed as accumulation at S phase at 20 uM after 24 hrs by propidium iodide staining based flow cytometry (reference value: 21.3%)", "type": "functional"}, "A-375 [9]": {"system": "A-375", "assay": "Cell cycle arrest in human A375 cells assessed as accumulation at G2/M phase at 2.5 uM after 24 hrs by propidium iodide staining based flow cytometry (reference value: 5.1%)", "type": "functional"}, "A-375 [10]": {"system": "A-375", "assay": "Cell cycle arrest in human A375 cells assessed as accumulation at G2/M phase at 2 uM after 48 hrs by propidium iodide staining based flow cytometry (reference value: 5.1%)", "type": "functional"}, "A-375 [11]": {"system": "A-375", "assay": "Induction of apoptosis in human A375 cells assessed as late apoptotic cells at 5 uM after 24 hrs by Annexin V-FITC/PI staining based flow cytometry (reference value: 4.26%)", "type": "functional"}, "A-375 [12]": {"system": "A-375", "assay": "Cell cycle arrest in human A375 cells assessed as accumulation at S phase at 2.5 uM after 24 hrs by propidium iodide staining based flow cytometry (reference value: 21.3%)", "type": "functional"}, "A-375 [13]": {"system": "A-375", "assay": "Cell cycle arrest in human A375 cells assessed as accumulation at S phase at 5 uM after 24 hrs by propidium iodide staining based flow cytometry (reference value: 21.3%)", "type": "functional"}, "A-375 [14]": {"system": "A-375", "assay": "Induction of apoptosis in human A375 cells assessed as viable cells at 2.5 uM after 24 hrs by Annexin V-FITC/PI staining based flow cytometry (reference value: 88.7%)", "type": "functional", "details": "A-375, 24 h, read-out: Activity"}, "A-375 [15]": {"system": "A-375", "assay": "Induction of apoptosis in human A375 cells assessed as early apoptotic cells at 5 uM after 24 hrs by Annexin V-FITC/PI staining based flow cytometry (reference value: 5.45%)", "type": "functional"}, "[16]": {"target": "Mitogen-activated protein kinase 8 (Homo sapiens, UniProt P45983)", "sequence (P45983 whole entry)": "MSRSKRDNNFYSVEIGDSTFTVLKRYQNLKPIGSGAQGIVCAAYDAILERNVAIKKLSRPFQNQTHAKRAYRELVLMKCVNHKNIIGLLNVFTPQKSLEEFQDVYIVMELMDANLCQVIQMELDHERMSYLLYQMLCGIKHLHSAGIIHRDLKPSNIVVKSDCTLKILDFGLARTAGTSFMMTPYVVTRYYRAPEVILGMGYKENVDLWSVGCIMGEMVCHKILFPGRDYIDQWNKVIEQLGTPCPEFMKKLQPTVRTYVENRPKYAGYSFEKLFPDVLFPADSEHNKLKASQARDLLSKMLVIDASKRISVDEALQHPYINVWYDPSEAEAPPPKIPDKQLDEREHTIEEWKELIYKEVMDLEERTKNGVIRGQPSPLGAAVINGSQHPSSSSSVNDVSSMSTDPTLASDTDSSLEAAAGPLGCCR", "assay": "Inhibition of N-terminal flag-tagged JNK1 (unknown origin) expressed in baculovirus expression system after 60 mins in presence of [gamma-32P]ATP by topcount scintillation method", "in_short": "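Baculovirus-expressed N-terminal FLAG-tagged kinases in 25 mM HEPES pH 7.5, 10 mM Mg acetate, 1 mM DTT, 0.5 µM ATP plus [γ-³²P]ATP, 50 µL. p38α: 100 ng enzyme, MBP substrate. JNK1: 10 ng enzyme, 1 µg c-Jun. Compound and enzyme preincubated 5 min, ATP started the reaction, 60 min at 30 °C. Stopped with 10% TCA, filtered, washed with 3% phosphoric acid, counted by TopCount.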"}, "A-375 [17]": {"system": "A-375", "assay": "Cell cycle arrest in human A375 cells assessed as accumulation at G2/M phase at 2 uM after 24 hrs by propidium iodide staining based flow cytometry (reference value: 5.1%)", "type": "functional"}, "A-375 [18]": {"system": "A-375", "assay": "Induction of apoptosis in human A375 cells assessed as viable cells at 20 uM after 24 hrs by Annexin V-FITC/PI staining based flow cytometry (reference value: 88.7%)", "type": "functional", "details": "A-375, 24 h, read-out: Activity"}, "A-375 [19]": {"system": "A-375", "assay": "Induction of apoptosis in human A375 cells assessed as necrotic cells at 2 uM after 24 hrs by Annexin V-FITC/PI staining based flow cytometry (reference value: 1.55%)", "type": "functional"}, "[20]": {"assay": "Antiproliferative activity against human WM1361 cells after 48 hrs by MTT assay", "type": "functional", "details": "WM1361, 48 h", "in_short": "(§2)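 MTT reduction assay. Cell lines grown to log phase in DMEM with 10% FBS (A375 in DMEM with sodium pyruvate added), seeded at 10⁴ cells/well in 96-well plates. Three replicate wells per concentration, each assay run three times, GI50 averaged.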"}, "A-375 [21]": {"system": "A-375", "assay": "Induction of apoptosis in human A375 cells assessed as necrotic cells at 2 uM after 72 hrs by Annexin V-FITC/PI staining based flow cytometry (reference value: 1.55%)", "type": "functional"}, "A-375 [22]": {"system": "A-375", "assay": "Cell cycle arrest in human A375 cells assessed as accumulation at G2/M phase at 2 uM after 72 hrs by propidium iodide staining based flow cytometry (reference value: 5.1%)", "type": "functional"}, "[23]": {"target": "T1, Serine/threonine-protein kinase B-raf (Homo sapiens, UniProt P15056)", "T1 sequence (P15056 whole entry)": "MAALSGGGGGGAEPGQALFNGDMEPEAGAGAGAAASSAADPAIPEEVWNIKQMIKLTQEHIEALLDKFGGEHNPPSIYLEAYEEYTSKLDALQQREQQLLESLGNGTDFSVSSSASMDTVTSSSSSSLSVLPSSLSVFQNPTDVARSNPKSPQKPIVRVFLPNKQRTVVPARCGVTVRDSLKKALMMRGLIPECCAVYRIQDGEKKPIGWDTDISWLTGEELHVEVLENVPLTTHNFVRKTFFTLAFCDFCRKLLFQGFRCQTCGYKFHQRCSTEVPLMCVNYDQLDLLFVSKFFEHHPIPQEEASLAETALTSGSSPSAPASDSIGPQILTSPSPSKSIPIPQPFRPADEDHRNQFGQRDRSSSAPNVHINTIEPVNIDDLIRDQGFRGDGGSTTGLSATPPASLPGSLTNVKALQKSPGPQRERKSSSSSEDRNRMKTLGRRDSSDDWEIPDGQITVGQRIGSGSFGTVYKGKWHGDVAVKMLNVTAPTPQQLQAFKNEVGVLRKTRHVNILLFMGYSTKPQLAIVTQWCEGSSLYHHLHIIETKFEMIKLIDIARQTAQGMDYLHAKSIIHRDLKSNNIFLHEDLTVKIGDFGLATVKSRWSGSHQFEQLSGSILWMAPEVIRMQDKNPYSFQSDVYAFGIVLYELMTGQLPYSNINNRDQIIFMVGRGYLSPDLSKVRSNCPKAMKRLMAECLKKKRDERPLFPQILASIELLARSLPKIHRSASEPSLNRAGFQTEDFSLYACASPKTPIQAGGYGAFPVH", "assay": "Inhibition of wild type BRAF in human WM1361 cells assessed as decrease in MEK1/2 phosphorylation up to 5 uM after 30 mins by Western blot analysis", "type": "cell-based"}, "A-375 [24]": {"system": "A-375", "assay": "Induction of apoptosis in human A375 cells assessed as necrotic cells at 2 uM after 48 hrs by Annexin V-FITC/PI staining based flow cytometry (reference value: 1.55%)", "type": "functional"}, "A-375 [25]": {"system": "A-375", "assay": "Cell cycle arrest in human A375 cells assessed as accumulation at G1 phase at 20 uM after 24 hrs by propidium iodide staining based flow cytometry (reference value: 73.6%)", "type": "functional"}, "A-375 [26]": {"system": "A-375", "assay": "Cell cycle arrest in human A375 cells assessed as accumulation at G2/M phase at 10 uM after 24 hrs by propidium iodide staining based flow cytometry (reference value: 5.1%)", "type": "functional"}, "[27]": {"assay": "Cytotoxicity against HEK293T cells assessed as decrease in cell viability after 48 hrs by MTT assay", "type": "cell-based, HEK-293T", "details": "human", "in_short": "as §2"}, "[28]": {"target": "T1, Serine/threonine-protein kinase B-raf", "assay": "Inhibition of recombinant human full length GST-tagged wild type BRAF expressed in baculovirus expression system using recombinant human full length N-terminal His-tagged MEK1 as substrate preincubated for 1 hr followed by substrate addition measured after 25 mins"}},
  "note": "Active and inactive are the calls of the source. The calls are words filed in the database; no cut-off is given here.",
  "data": [
    {"smiles": "COc1cccc(C2=NN(C(=S)Nc3ccccc3)C(c3ccc4c(c3)OCCO4)C2)c1", "note": "(stereo not drawn)", "values": [
      {"measurement": "Activity", "setting": "A-375 [1]", "value": 17.1, "unit": "%"},
      {"measurement": "Activity", "setting": "A-375 [2]", "value": 10.9, "unit": "%"},
      {"measurement": "IC50", "setting": "[3]", "value": 195, "unit": "µM"},
      {"measurement": "fold change (FC)", "setting": "A-375 [4]", "value": 2},
      {"measurement": "Activity", "setting": "A-375 [5]", "value": 6.49, "unit": "%"},
      {"measurement": "Activity", "setting": "A-375 [6]", "value": 35.6, "unit": "%"},
      {"measurement": "Activity", "setting": "A-375 [7]", "value": "Non-Toxic"},
      {"measurement": "Activity", "setting": "A-375 [8]", "value": 16.9, "unit": "%"},
      {"measurement": "Activity", "setting": "A-375 [9]", "value": 8.2, "unit": "%"},
      {"measurement": "Activity", "setting": "A-375 [10]", "value": 15, "unit": "%"},
      {"measurement": "Activity", "setting": "A-375 [11]", "value": 8.1, "unit": "%"},
      {"measurement": "Activity", "setting": "A-375 [12]", "value": 19.5, "unit": "%"},
      {"measurement": "Activity", "setting": "A-375 [13]", "value": 28.4, "unit": "%"},
      {"measurement": "viability at 2.5 µM", "setting": "A-375 [14]", "value": 74.4, "unit": "%"},
      {"measurement": "Activity", "setting": "A-375 [15]", "value": 23.4, "unit": "%"},
      {"measurement": "IC50", "setting": "[16]", "value": "> 200", "unit": "µM"},
      {"measurement": "Activity", "setting": "A-375 [17]", "value": 10.3, "unit": "%"},
      {"measurement": "viability at 20 µM", "setting": "A-375 [18]", "value": 36.2, "unit": "%"},
      {"measurement": "Activity", "setting": "A-375 [19]", "value": 2.56, "unit": "%"},
      {"measurement": "GI50", "setting": "[20]", "value": "> 200", "unit": "µM"},
      {"measurement": "Activity", "setting": "A-375 [21]", "value": 2.24, "unit": "%"},
      {"measurement": "Activity", "setting": "A-375 [22]", "value": 36.8, "unit": "%"},
      {"measurement": "inhibition", "setting": "[23]", "value": "inactive"},
      {"measurement": "Activity", "setting": "A-375 [24]", "value": 3.05, "unit": "%"},
      {"measurement": "Activity", "setting": "A-375 [25]", "value": 52.8, "unit": "%"},
      {"measurement": "Activity", "setting": "A-375 [26]", "value": 18.1, "unit": "%"},
      {"measurement": "GI50 at 48 h", "setting": "[27]", "value": "> 200", "unit": "µM"},
      {"measurement": "IC50", "setting": "[28]", "value": "> 200", "unit": "µM"}
    ]}
  ]
}
